Assay results taken from ChEMBL document CHEMBL2034847, “Discovery of Plasmodium vivax N-myristoyltransferase inhibitors: screening, synthesis, and structural characterization of their binding mode” (J Med Chem, 2012).

What was measured:
[1] = Inhibition of Plasmodium vivax recombinant N-myristoyltransferase using human pp60Src92-16 amino acids) as substrate; details: for Ki: read-out: Ki(app)
In short: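 Recombinant P. vivax NMT in a 96-well fluorogenic NMT assay. Values are reported as apparent Ki, mean ± SD from duplicates.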

[2] = biological target: T1, Glycylpeptide N-tetradecanoyltransferase 1 (Homo sapiens, UniProt P30419); test: Inhibition of human N-myristoyltransferase 1 using human pp60Src92-16 amino acids) as substrate; details: read-out: Ki(app)
T1 sequence (P30419 whole entry): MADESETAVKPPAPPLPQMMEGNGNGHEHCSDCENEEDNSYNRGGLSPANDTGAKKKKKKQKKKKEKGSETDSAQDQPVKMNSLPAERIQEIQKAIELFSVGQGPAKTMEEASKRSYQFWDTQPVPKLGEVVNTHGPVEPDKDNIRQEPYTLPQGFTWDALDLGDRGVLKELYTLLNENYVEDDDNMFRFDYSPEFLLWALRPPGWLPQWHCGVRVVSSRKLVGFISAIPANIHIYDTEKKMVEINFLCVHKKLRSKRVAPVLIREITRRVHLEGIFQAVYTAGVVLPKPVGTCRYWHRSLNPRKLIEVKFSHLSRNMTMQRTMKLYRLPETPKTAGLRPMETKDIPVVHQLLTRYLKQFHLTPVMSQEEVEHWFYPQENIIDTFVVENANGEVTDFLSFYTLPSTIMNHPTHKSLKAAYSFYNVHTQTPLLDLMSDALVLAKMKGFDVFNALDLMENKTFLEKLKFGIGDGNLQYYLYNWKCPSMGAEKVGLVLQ

[3] = biological target: T2, Glycylpeptide N-tetradecanoyltransferase 2 (Homo sapiens, UniProt O60551); test: Inhibition of human N-myristoyltransferase 2 using human pp60Src92-16 amino acids) as substrate; details: read-out: Ki(app)
T2 sequence (O60551 whole entry): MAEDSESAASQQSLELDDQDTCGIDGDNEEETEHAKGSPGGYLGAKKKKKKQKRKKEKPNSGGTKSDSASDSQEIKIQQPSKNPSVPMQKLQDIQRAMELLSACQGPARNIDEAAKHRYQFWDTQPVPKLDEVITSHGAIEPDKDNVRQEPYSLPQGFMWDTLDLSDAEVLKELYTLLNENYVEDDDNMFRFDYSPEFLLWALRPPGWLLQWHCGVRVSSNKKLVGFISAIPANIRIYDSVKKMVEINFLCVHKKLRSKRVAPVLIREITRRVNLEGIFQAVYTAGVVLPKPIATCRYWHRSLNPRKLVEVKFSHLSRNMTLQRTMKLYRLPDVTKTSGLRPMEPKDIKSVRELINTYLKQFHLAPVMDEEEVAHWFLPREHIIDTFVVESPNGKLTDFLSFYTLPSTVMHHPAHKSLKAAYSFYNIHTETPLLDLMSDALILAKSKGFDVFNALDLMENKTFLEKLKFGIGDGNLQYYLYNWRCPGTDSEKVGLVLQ
In short: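 Recombinant human NMT2 was tested in a fluorogenic plate assay adapted from a published NMT method. Apparent Ki values are the mean ± SD of duplicates.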

IC50 [1] [µM]	Structure (SMILES)	Ki [1] [µM]	Ki [2] [µM]	Ki [3] [µM]
	CCCCc1c(C)nc2ccccc2c1SCCC#N	2.46	> 100	> 100
	CCCCc1c(C)nc2ccc(Br)cc2c1SCCC#N	21.6	> 100	> 100
	CCCCc1c(C)nc2ccc(OC)cc2c1SCCC#N			11.4
26.4	COc1ccc(CNc2sc3c(c2C#N)CC(C)(C)OC3)cc1			
11.4	CCc1ccc2c(c1)S(=O)(=O)C(C(F)(F)F)CO2 (stereo not drawn)			
26.3	CCN(CC)Cc1c(O)ccc2ccccc12			
	CCc1c(C)nc2ccc(OC)cc2c1SCCC#N	3.23		23.2
	COc1ccc2nc(C)cc(SCCC#N)c2c1	> 100	> 100	> 100
	CCOC(=O)c1cnc2ccc(OC)cc2c1SCCC#N	4.74		
	CCOC(=O)c1cnc2ccccc2c1SCCC#N	24.4	> 100	> 100
	CCOC(=O)c1c(C)nc2ccccc2c1SCCC#N	24.4		41.5
	CCOC(=O)c1c(CC)nc2ccccc2c1SCCC#N	60.6	47.9	94.2
	CCCc1nc2ccccc2c(SCCC#N)c1C(=O)OCC	> 100	> 100	> 100
	C#CCCSc1c(CCCC)c(C)nc2ccc(OC)cc12	11.6	> 100	> 100
	CCCCc1c(C)nc2ccc(OC)cc2c1SCCCC#N	35.2	47.6	46.1
	CCCCc1c(C)nc2ccc(OC)cc2c1SCC#N	> 100		
	CCCCc1c(C)nc2ccc(OC)cc2c1SCCCO	17.4	> 100	> 100
	CCCCc1c(C)nc2ccc(OC)cc2c1SCCc1ccccc1	> 100		
	CCOC(=O)c1c(C)nc2ccccc2c1NCC#N	> 100		
	CCOC(=O)c1cnc2ccc(F)cc2c1SCCC#N	7.77		37.5
	CCOC(=O)c1cnc2ccc(C)cc2c1SCCC#N	6.97		> 100
	CCOC(=O)c1cnc2ccc(Cl)cc2c1SCCC#N	10.4	> 100	> 100
	CCOC(=O)c1cnc2ccc(C(C)=O)cc2c1SCCC#N	> 100		
	CCOC(=O)c1cnc2ccc(C(C)O)cc2c1SCCC#N (stereo not drawn)	> 100		
